Laboratory results as given in ChEMBL document CHEMBL1131161 (J Med Chem, 1998).
pEC50, pIC50, pKi: −log10 of the molar value.

Key:
[1] = target: T1, Progesterone receptor (Homo sapiens, UniProt P06401); test: Effective concentration (EC50) against human progesterone receptor expressed in CV-1 cell; type: functional, cell-based
T1 sequence (P06401 whole entry): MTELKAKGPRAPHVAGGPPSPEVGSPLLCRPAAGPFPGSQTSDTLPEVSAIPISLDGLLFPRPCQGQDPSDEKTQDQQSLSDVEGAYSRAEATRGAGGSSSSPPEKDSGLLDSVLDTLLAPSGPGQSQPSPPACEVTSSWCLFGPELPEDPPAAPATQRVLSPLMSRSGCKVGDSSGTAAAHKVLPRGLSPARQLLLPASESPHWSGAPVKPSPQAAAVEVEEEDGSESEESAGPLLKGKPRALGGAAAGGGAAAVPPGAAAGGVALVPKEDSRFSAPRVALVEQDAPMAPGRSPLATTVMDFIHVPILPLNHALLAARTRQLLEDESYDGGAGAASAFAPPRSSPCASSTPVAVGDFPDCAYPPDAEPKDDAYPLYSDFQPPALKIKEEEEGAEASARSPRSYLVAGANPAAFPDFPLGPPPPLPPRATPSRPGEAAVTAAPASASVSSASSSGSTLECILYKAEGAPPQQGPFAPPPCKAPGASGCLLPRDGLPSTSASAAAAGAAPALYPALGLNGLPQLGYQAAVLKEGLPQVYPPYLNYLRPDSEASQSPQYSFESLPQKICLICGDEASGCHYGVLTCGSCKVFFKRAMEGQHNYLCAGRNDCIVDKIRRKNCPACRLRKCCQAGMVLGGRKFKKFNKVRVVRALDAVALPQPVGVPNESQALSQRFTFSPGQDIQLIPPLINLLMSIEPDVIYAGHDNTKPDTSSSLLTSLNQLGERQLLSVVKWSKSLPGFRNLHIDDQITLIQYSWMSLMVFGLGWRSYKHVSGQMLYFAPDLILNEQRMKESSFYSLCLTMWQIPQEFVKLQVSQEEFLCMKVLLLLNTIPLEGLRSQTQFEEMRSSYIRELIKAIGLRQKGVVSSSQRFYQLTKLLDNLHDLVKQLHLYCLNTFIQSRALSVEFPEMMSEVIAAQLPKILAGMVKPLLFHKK

[2] = target: T2, Glucocorticoid receptor (Homo sapiens, UniProt P04150); test: Inhibitory activity (IC50) against human glucocorticoid receptor expressed in CV-1 cells; type: cell-based
T2 sequence (P04150 whole entry): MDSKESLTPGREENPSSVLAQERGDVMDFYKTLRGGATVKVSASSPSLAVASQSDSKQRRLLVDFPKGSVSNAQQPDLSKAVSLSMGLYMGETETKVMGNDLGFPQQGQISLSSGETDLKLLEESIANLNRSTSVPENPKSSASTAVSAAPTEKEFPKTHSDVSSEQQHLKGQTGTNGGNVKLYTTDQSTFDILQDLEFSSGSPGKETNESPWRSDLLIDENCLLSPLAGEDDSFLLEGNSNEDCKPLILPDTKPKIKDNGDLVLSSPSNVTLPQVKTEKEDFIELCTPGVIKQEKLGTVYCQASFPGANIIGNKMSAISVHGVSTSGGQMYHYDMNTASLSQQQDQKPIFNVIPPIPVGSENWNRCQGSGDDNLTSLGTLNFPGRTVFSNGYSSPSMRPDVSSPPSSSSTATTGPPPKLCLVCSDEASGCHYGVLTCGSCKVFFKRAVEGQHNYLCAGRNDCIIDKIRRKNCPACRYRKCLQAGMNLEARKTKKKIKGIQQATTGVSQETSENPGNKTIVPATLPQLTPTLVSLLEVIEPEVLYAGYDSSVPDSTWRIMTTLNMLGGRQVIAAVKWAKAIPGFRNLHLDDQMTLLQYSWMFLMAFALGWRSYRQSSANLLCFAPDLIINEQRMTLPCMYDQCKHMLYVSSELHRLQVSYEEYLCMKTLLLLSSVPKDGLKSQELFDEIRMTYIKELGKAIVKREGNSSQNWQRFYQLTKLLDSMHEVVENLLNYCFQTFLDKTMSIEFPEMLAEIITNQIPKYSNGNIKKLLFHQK
Outline: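 Cotransfection assays in CV-1 cells with a luciferase reporter, read as normalized LUC expression. In antagonist mode, the reference agonists were DHT for hAR, dexamethasone for hGR and aldosterone for hMR. Antagonist efficacy was expressed as the percent of maximal inhibition of the agonist. Values are means of at least three separate experiments in triplicate, or of two experiments.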

[3] = system: CV-1; test: Inhibitory concentration in CV-1 cell; type: functional, cell-based, Cercopithecidae; conditions: Chlorocebus aethiops
[4] = target: T1, Progesterone receptor; test: Binding affinity against human progesterone receptor
[5] = target: T3, Androgen receptor (Homo sapiens, UniProt P10275)
T3 sequence (P10275 whole entry): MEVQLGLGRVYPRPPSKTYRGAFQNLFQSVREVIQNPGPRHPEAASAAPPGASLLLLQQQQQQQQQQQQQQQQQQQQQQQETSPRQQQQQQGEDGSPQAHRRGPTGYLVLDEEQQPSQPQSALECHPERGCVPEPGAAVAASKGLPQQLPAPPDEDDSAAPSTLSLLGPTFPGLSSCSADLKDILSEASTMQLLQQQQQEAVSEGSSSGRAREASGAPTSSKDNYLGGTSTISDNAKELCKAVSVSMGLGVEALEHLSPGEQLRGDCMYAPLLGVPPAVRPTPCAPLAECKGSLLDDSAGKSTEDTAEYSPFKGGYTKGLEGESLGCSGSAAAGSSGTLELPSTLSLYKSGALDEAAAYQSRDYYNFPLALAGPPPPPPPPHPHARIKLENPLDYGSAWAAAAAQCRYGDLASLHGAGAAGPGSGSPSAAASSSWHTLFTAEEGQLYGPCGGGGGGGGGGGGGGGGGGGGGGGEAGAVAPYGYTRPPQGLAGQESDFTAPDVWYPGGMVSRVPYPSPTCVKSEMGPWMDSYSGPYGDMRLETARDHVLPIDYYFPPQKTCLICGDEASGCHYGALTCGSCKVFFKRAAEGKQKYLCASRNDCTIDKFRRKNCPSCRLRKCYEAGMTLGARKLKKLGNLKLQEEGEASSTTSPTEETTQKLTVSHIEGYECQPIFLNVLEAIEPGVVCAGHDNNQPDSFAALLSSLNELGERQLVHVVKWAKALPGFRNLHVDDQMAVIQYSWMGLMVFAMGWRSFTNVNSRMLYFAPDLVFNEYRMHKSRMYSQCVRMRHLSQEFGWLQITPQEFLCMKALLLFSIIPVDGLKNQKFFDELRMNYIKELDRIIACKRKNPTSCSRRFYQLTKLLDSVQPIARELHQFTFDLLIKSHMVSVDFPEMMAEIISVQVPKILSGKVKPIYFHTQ

pEC50 [1]	pIC50 [2]	pIC50 [3]	pKi [4]	pKi [5]	SMILES
7.83	6.43	< 5.00	8.82	6.05	CC1=CC(C)(C)Nc2ccc3c(c21)/C(=C/c1cc(F)ccc1F)Oc1ccccc1-3
7.83	5.78	< 5.00	8.44	< 6.00	CC1=CC(C)(C)Nc2ccc3c(c21)/C(=C/c1ccc(F)c(F)c1)Oc1ccccc1-3

SMILES	pEC50 [1]	pIC50 [2]	pIC50 [3]	pKi [4]	pKi [5]
CC1=CC(C)(C)Nc2ccc3c(c21)/C(=C/c1ccccc1C)Oc1ccccc1-3	8.24	5.98	< 5.00	9.18	6.07
